Sampled rows, rich in hits. Any-hit rate of the full collection: about 4.5%.
GPR7 antagonist: GPR7 receptor antagonists, primary screen, cell-based, fluorescence, single concentration; Neuropeptides B/W receptor type 1 (Homo sapiens), P48145; GPR7-expressing cells, fluorescence antagonist assay; inhibition, % at 4.4 µM; 290,000 compounds, 1.1% hits; in the data active means inhibition above about 16%, passing the limit was not always enough;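 further: cells stimulated with the agonist NPW; 0% = agonist with vehicle and 100% = vehicle without agonist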
Target sequence (P48145 whole entry, looked up): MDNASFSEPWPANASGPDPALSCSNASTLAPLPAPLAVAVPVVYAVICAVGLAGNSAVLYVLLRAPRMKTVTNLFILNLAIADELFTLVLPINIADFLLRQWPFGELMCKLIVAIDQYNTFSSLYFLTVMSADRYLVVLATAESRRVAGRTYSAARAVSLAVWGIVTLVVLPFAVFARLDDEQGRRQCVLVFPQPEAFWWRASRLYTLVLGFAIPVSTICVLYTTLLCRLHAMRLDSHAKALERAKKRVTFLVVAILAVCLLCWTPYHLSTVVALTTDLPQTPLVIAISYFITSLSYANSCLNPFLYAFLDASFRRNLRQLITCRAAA
TAAR1 ag: human TAAR1 agonists, primary screen, Fluo-8 calcium fluorescence, CHO RD-HGA16 cells; Trace amine-associated receptor 1 (Homo sapiens), Q96RJ0; vehicle wells 0%, saturating PEA agonist 100%; activation, % at 3 µM; 360,000 compounds, 0.99% hits;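 active means activation above the mean activation of all test compounds in the run plus 3 SD, cut at about 38% in these data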
Target sequence (Q96RJ0 whole entry, looked up): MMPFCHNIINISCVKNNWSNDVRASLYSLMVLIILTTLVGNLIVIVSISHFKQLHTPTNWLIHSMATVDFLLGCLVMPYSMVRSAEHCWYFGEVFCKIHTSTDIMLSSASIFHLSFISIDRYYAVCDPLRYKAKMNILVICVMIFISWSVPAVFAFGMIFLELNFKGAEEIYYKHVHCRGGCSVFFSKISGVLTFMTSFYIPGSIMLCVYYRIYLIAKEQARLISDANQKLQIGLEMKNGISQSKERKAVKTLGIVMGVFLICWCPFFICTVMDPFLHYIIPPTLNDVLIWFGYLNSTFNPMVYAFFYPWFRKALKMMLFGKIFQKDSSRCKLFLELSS
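System: CHO-derived RD-HGA16 cells with stable Gα16 and human TAAR1 / Times: 17-24 h plating, Fluo-8 75 min 37 °C, 30 min RT / Technique: calcium-sensitive Fluo-8 signal, excitation 470-495, emission 515-575 nm / Measure: % activation relative to PEA EC100 response / Benchmarks: DMSO and PEA EC100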
TAAR1 antagonist: human TAAR1 antagonists, primary screen, Fluo-8 calcium fluorescence, CHO RD-HGA16 cells; Trace amine-associated receptor 1 (Homo sapiens), Q96RJ0; antagonist; inhibition, % at 3 µM; 360,000 compounds, 1.5% hits; AID 624466, 2012;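 active means inhibition above a per-plate cutoff, the mean inhibition of test compounds on that plate plus 3 SD, cut at about 49% in these data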;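 further: 0% = DMSO plus EC80 beta-PEA response and 100% = DMSO alone without agonist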
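Assay system: RD-HGA16 CHO cells with stable hTAAR1 and Gα16 / Reagent: EC80 β-phenethylamine stimulus / Doses: 3 µM, single point / Timing: dye loading 75 min at 37 °C, then 30 min room temperature / Measured by: Fluo-8 intracellular calcium dye fluorescence, real-time kinetic reads / Controls: vehicle wells and EC80 agonist wells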
OX1R antag-1: antagonists of human orexin 1 receptor (OX1R). OX1R-expressing cells, FRET antagonist read-out. inhibition, % at 6.6 µM. 330,000 compounds, 1.8% hits; in the data active means inhibition mostly above about 38%, no sharp cut-off; inactive means mostly below about 40%;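 further: 0% = agonist challenge alone and 100% = reference antagonist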
OX1R antag-2: OX1R (HCRTR1) antagonists, primary screen, fluorescence, CHO/OX1R cells, Fluo-8 calcium, orexin A | AID 434989, 2010 | inhibition, % at 5 µM | Fluo-8 calcium fluorescence | Orexin/Hypocretin receptor type 1 (Homo sapiens), O43613 | 330,000 compounds, 0.43% hits;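 active means inhibition above its plate's threshold, mean inhibition of all tested compounds on the plate plus 3 SD, cut at about 37% in these data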;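 further: 0% = orexin A challenge wells and 100% = SB-334867-A antagonist wells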
CHO parental Ca: ATP-evoked calcium signal inhibitors, parental CHO, primary screen, counter-screen for OX1R antagonist project, cell-based, fluorescence, Fluo-8 calcium dye; 330,000 compounds, 0.63% hits; parental CHO-K1, ATP-induced calcium, Fluo-8 fluorescence; inhibition, % at 5.6 µM; AID 463079, 2010;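 active means inhibition above that plate's mean sample inhibition plus 3 SD, cut at about 26% in these data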;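 further: 0% = ATP-challenged DMSO wells and 100% = DMSO wells without ATP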
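Assay system – parental CHO cells · Reagent – ATP stimulus · Detection – intracellular calcium via Fluo-8 no-wash fluorescent dye · Evaluation – percent inhibition of ATP-evoked calcium rise, normalized to controls · Controls – ATP wells versus no-ATP DMSO wells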
Starred values were filed as active, the others as inactive; . = no result shown.

SMILES	GPR7 antagonist	TAAR1 ag	TAAR1 antagonist	OX1R antag-1	OX1R antag-2	CHO parental Ca
COc1ccc(Nc2nc3ccc(OC)cc3s2)cc1	-9.1	0.2	10.1	29.9	-13.6	5.0
COc1ccc(-c2nnc(Nc3ccc(CC(N)=O)cc3)c3ccccc23)cc1	-2.3	-1.9	0.8	21.1	-15.2	-22.8
Cc1c(C(=O)N2CCc3ccccc3C2)oc2ccc(S(=O)(=O)N3CCCCCC3)cc12	-10.5	41.7*	-1.1	-3.1	-42.3	-18.0
COc1ccc(CN2CCN(C(=O)c3ccc(S(=O)(=O)N4CCCCCC4)cc3)CC2)cc1F	.	12.4	58.2*	.	.	.
CC(C)NC(=S)N=Nc1c(O)[nH]c2ccc(C(C)C)cc12	-19.4	6.8	-6.8	14.8	-60.2	-35.3
COc1ccc(NS(=O)(=O)c2cc([N+](=O)[O-])ccc2N/N=C/c2c(C)[nH]c3ccccc23)cc1	.	3.3	3.5	.	.	.
Nn1cnnc1N/N=C/c1ccc(F)cc1	-16.8	5.2	-12.1	65.1*	-3.3	-1.9
COCCNc1ncnc2c1cnn2-c1ccc(Cl)cc1	19.8*	4.1	0.6	13.1	4.2	-4.4
O=C(CSc1nc(Cc2ccccc2)nc2ccccc12)c1ccc2c(c1)OCCO2	-1.2	5.2	8.0	41.4*	-21.7	-0.1
O=C(/C=C/c1ccco1)Nc1ccc(Oc2ccc(Cl)cc2)cc1	6.5	9.8	78.1*	65.7	10.8	16.6
O=C(NCCN1CCN(Cc2ccccc2)CC1)Nc1cc(Cl)cc(Cl)c1	7.7	43.6*	22.7	4.6	-14.9	-2.0
CC1=C/C(=C(/c2cc(C)c(O)c(Br)c2)c2ccccc2S(=O)(=O)O)C=C(Br)C1=O	-6.3	0.2	0.2	41.3*	-5.9	4.8
CC1(C)ON=C(c2cccc(F)c2)NC1=O	.	-0.9	-9.0	.	.	.
COc1ccccc1C(=O)Nc1cc(C)ccc1NC(=O)c1ccco1	9.9	1.7	-4.4	9.0	-8.4	-6.2
O=C(N/N=C/c1ccc(-c2ccccc2Cl)o1)c1ccccc1	-6.5	5.5	31.0	53.3	4.4	-11.5
Cc1nnc(SCc2cc(=O)[nH]c(=S)[nH]2)s1	-3.8	11.6	9.5	16.1	-16.0	15.2
COc1ccc(C(=O)Nc2ccnn2C2CCN(C(=O)c3cnsn3)CC2)cc1	-14.0	0.0	-12.6	20.1	-19.6	5.2
CC(C)(C)NC(=O)c1ccc2nsnc2c1	-6.3	-0.7	6.2	66.9*	6.2	-5.4
O=[N+]([O-])c1cccc(/C=N/NC2CCS(=O)(=O)C2)c1 (centres undefined)	-0.7	0.5	-7.8	52.8	-9.7	-6.3
COc1cc(/C=C2/SC(=S)N(Cc3ccccc3)C2=O)ccc1O	-11.1	44.4*	12.4	7.6	33.1	33.2*
COc1cc2c(cc1OC)C(c1ccccc1)N(C(=O)c1ccccc1)CC2 (centres undefined)	13.3	2.8	-9.3	-0.7	-33.0	-12.1
O=C1c2ccccc2-n2c1nc1ccccc1c2=O	-12.4	1.0	5.1	53.5*	12.5	0.0
CC(=O)NNC(=O)c1cc2sccc2s1	-6.2	-0.1	-12.4	9.3	-10.3	6.7
CCN(CC)c1ccc(/C=N/NC(=O)Nc2ccccc2)cc1	-28.4	16.8	14.2	5.7	-30.9	-21.1
COc1ccc(CNc2nc(-c3cccnc3)nn2C(=O)C(C)C)cc1	-18.0	2.1	3.1	.	.	.
SMILES	GPR7 antagonist	TAAR1 ag	TAAR1 antagonist	OX1R antag-1	OX1R antag-2	CHO parental Ca
O=C(COC(=O)c1cc(NS(=O)(=O)c2cccs2)ccc1O)Nc1ccccc1	-2.9	9.6	13.0	72.8*	-11.7	-9.6
O=C(Cn1cnc2c(nnn2Cc2ccc(F)cc2)c1=O)NCc1ccco1	-6.5	0.7	8.3	1.8	-32.8	-10.5
Cc1ccc(-c2cc(C(=O)NCc3ccccn3)c3ccccc3n2)cc1C	-0.6	4.0	43.9	42.8	-9.0	-21.5
CCCNC(=O)c1ccccc1NC(=O)COc1cccc2c1OC(C)(C)C2	.	7.6	50.4*	27.7	-18.5	-31.1
COc1ccc(NC(=O)CCCOc2ccc(C)cc2)cc1S(=O)(=O)N1CCCCC1	.	1.7	2.7	.	.	.
CSCCC(NC(=O)c1ccc([N+](=O)[O-])cc1Cl)C(=O)OCC(=O)N1CCN(C(C)=O)CC1 (centres undefined)	.	0.8	-19.6	54.9*	-2.5	0.5
Cc1cc(N2CCCC2=O)ccc1S(=O)(=O)NC1CCCCC1	-8.3	1.1	-2.2	15.8	-1.6	-3.8
O=C(Cc1cccs1)N=Nc1c(O)[nH]c2ccccc12	3.6	5.8	-12.3	17.0	-13.5	-10.4
O=[N+]([O-])c1ccc(NCCN2CCOCC2)c([N+](=O)[O-])c1	-0.5	1.7	-11.2	.	.	.
Clc1cccc(-c2nc(NCc3cccnc3)c3ccccc3n2)c1	2.4	16.8	23.8	64.3*	9.9	-11.8
COc1ccccc1NC(=O)c1ccccc1S(=O)(=O)c1ccccc1[N+](=O)[O-]	-7.0	2.7	-4.6	58.3*	-8.7	-13.8
COc1cc(CN2CCc3ccc(NC(=O)CCc4ccccc4OC)cc3C2)ccc1O	-3.8	4.2	-19.0	14.7	-27.4	-33.3
Cc1ccsc1C1C=C(c2cccc(Br)c2)Nc2ncnn21 (centres undefined)	12.4	.	.	50.9	45.4*	-15.4
COc1cc(/C=C2\SC(=S)N(CCC(=O)Nc3ccccn3)C2=O)cc(OC)c1OC	-15.7	12.9	43.9	10.3	-37.5	-25.4
O=C(Cn1nnc(-c2ccccc2NC(=O)c2ccccc2F)n1)NC1CCCC1	-1.5	-0.5	15.4	18.5	40.3	32.2*
CC1(C(=O)Nc2cccnc2)Cc2c(-c3cccc(C(F)(F)F)c3)ccnc2O1 (centres undefined)	.	3.5	-8.9	.	.	.
O=[N+]([O-])c1cncc([N+](=O)[O-])c1Nc1cccc(O)c1	10.3	1.7	-7.8	56.4*	3.8	-6.0
Cc1sc2ncnc(N3CCN(Cc4ccccc4)CC3)c2c1-c1ccccc1	6.7	14.0	2.8	21.6	-27.4	-20.6
O=C1[C@H](Cc2ccccc2)NCCCC[C@@H](c2ccc(Cl)cc2)N1Cc1ccc(Cl)cc1	.	41.1*	13.8	.	.	.
CCCCCNC(=O)C(c1ccnc2ccccc12)n1c(=O)c(-c2cc3ccccc3[nH]2)nc2ccccc21 (centres undefined)	.	2.4	-9.1	.	.	.

Compound activity: PubChem BioAssay, The Scripps Research Institute Molecular Screening Center
